Screens deposited in PubChem BioAssay by several laboratories.
HMGR II inh – inhibitors of class II HMG-CoA reductase from Enterococcus faecalis; inhibition, % at 10 µM; AID 1066; purified E. faecalis HMGR, NADPH absorbance 340 nm kinetic; 190,000 tested, 0.41% active;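 active = inhibition above a set limit, the median over all tested compounds plus 3 SD, cut at about 9.5% in these data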;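 note: enzyme runs in reverse so mevalonate oxidation gives rising NADPH absorbance; 0% = complete reaction with DMSO and 100% = background rate lacking mevalonate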
EP2 modulator – EP2 receptor (human) modulation; P43116; EP2-expressing cells, cAMP HTRF FRET, PGE2 co-stimulation; induction, % at 25 µM; 260,000 tested, 0.83% active;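 active = compounds whose cAMP rise, as percent of the full-agonist control response, exceeds 60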;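 note: rat C6 glioma line stably carrying human EP2 under a CMV promoter; the protocol text gives 20 µM as final concentration; 100% = response of wells given 1 µM PGE2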
Target sequence (P43116 whole entry, looked up): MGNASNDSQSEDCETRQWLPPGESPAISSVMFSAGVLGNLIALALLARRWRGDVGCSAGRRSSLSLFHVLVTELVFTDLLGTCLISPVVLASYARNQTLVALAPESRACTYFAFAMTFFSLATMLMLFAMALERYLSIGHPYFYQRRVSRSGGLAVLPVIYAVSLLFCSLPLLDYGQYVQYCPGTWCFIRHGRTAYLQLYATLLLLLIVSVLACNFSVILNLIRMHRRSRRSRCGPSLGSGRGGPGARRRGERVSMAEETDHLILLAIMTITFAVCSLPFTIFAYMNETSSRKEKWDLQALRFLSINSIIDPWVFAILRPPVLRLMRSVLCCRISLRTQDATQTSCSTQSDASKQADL
bCat nuc transl – alters nuclear translocation of beta-catenin in HeLa cells; immunofluorescence imaging; nuclear translocation activity, % at 5 µM; 190,000 tested, 0.3% active; AID 1665;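 active = nuclear translocation activity above 50% at 5 µM, with a well cell count of 50 or more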;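 note: per-cell ratio of nuclear to cytoplasmic median beta-catenin stain intensity; plate controls were DMSO negative control for no effect and GSK-3 inhibitor IX positive control for full effect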
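test system = HeLa cells, endogenous beta-catenin | dosing = single 5 µM dose plus 0.02–20 µM confirmation series | times = compound treatment 24 h, 37°C, 5% CO2 | technique = beta-catenin immunofluorescence imaging with DAPI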
MT stabilizer – stabilizes microtubules in HeLa cells; 200,000 tested, 0.83% active; HeLa tubulin immunostaining HCS, 24 h; share of cells brighter than vehicle mean+2SD; % tubulin-high responders, % at 10 µM; AID 2205;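 active = plate Z-score above 3 for both tubulin-high and condensed-nucleus cell shares, with cell loss under 80%, at 10 µM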;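 note: anti alpha tubulin signal scored within the nucleus-defined area of each cell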
PGE2 EP2 inh – blocks the human prostaglandin E2 receptor EP2; P43116; C6 glioma cells expressing human EP2, cAMP TR-FRET; cells stimulated with saturating PGE2; inhibition, % at 25 µM; 260,000 tested, 0.52% active; AID 1422;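 active = percent inhibition above 40 after rounding to a whole number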;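 note: rat C6 glioma host cells with rolipram phosphodiesterase inhibitor present; the protocol text gives 20 µM as final concentration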
TbHK1 inh – T. brucei hexokinase 1 inhibition | recombinant TbHK1, G6PDH-coupled NADH A340 | inhibition, % at 10 µM | 220,000 tested, 0.11% active;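 active = inhibition of 50% or more in the single-dose primary screen; inactive = inhibition below 50%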
* marks the source's active call; other numbers are inactive results; · = not tested or not shown. Sampled rows, rich in hits. Any-hit rate of the full collection: about 2.4%.

SMILES	HMGR II inh	EP2 modulator	bCat nuc transl	MT stabilizer	PGE2 EP2 inh	TbHK1 inh
CN1C2CCC1CC(OC(c1ccccc1)c1ccccc1)C2 (stereo not given)	·	2	-1	·	4	5
CCn1ncc(C2=NOC(C(=O)NCc3ccc(OC)cc3)C2)c1C (stereo not given)	-4	29	147*	18*	8	-4
CC1=C(C#N)C(c2cccnc2)C2=C(N1)c1ccccc1C2=O (stereo not given)	4	3	-2	1	6	-6
COc1cccc(/C=C2/SC(=O)N(CC(=O)N3CCc4ccccc4C3)C2=O)c1OCC(=O)O	-2	-14	-2	1	10	-44
CC1(C)CNC(=O)c2sc(NC(=O)c3ccccc3)nc2C1	14*	-45	0	1	5	-7
CCCCCOc1ccc(CSC(=N)N)cc1[N+](=O)[O-]	-6	-28	1	2	46*	3
CCCOc1ccc2nc(NC(=O)OC)[nH]c2c1	-9	20	·	7	11	1
CCCn1c(=O)c(C(=O)Nc2ccccc2F)c(O)c2ccccc21	·	9	·	·	17	·
CCc1nc(N2CCCCC2C(=O)O)c2oc3ccccc3c2n1 (stereo not given)	·	-16	0	·	6	-10
CCOC(=O)c1cnc(SC)nc1Oc1cccc(NS(=O)(=O)c2ccc(Cl)cc2)c1	-9	20	-2	32*	6	-14
O=C(CSc1nc2sc3c(c2c(=O)[nH]1)CCCC3)Nc1cccc(F)c1	·	9	·	·	3	·
C=CCc1cc(C)ccc1OCCCC(C(=O)OCC)C(=O)OCC	-3	61*	-2	3	7	4
CCc1ccc(C2C(C#N)=C(N)Oc3n[nH]c(-c4cc(C)sc4C)c32)cc1 (stereo not given)	·	-9	·	·	5	·
O=C(Cn1cc(C(=O)C(F)(F)F)c2cc(Br)ccc21)N1CCOCC1	-5	-21	-1	6	4	-3
COc1ccccc1Nc1ncc(C(=O)N2CCC(C(N)=O)CC2)c2ccccc12	1	-7	-1	3	6	-27
CC1(c2ccccc2)CC(c2ccccc2)=Nc2ccccc2N1 (stereo not given)	·	88*	2	·	8	-5
COC(=O)c1sc(N)c(C(=O)OC)c1COC(=O)c1c(C)noc1C	-2	16	24	56*	5	-21
CN(C)/C=N/C1=C(C#N)C(c2cccs2)c2ccc3ccccc3c2O1 (stereo not given)	-7	11	-6	16*	4	-9
CCOc1ccc2[nH]c(=O)c(CN(Cc3ccccc3)C(CC)c3nnnn3C3CCCC3)cc2c1 (stereo not given)	·	62*	·	·	20	·
COc1ccccc1Oc1nc(-c2ccccc2)cc(C)c1S(C)(=O)=O	-3	36	0	2	6	2
CCCNCc1cc(OC)c(OCC(=O)NCCc2ccccc2)cc1Br	3	-1	3	2	7	13
CCCNC(=O)C(=O)NCc1cccnc1	·	-3	·	·	6	·
O=S1(=O)c2ccccc2N=NN1Cc1ccc(Cl)c(Cl)c1	0	-36	-3	1	45*	-8
CC1(c2ccc(Cl)cc2Cl)OCC(Cn2ccnc2)O1 (stereo not given)	-5	-24	2	36*	10	2
CCCCC1=NN(C(=O)c2ccco2)C(O)(C(F)(F)F)C1 (stereo not given)	0	20	13	15*	6	-3
SMILES	HMGR II inh	EP2 modulator	bCat nuc transl	MT stabilizer	PGE2 EP2 inh	TbHK1 inh
O=C(NCCCN1CCOCC1)c1cc(C(=O)C2CCCCC2)c[nH]1	3	7	3	5	6	0
CC1(C)Cc2c(C#N)c(NCc3ccco3)nc(-c3ccco3)c2CO1	12*	39	0	5	5	-3
O=[N+]([O-])c1cccc(-c2csc(Nc3ccccc3)n2)c1	-3	28	-1	1	8	7
COc1ccc(S(=O)(=O)N(Cc2cccs2)Cc2cc3cc4c(cc3[nH]c2=O)OCCO4)cc1	·	20	·	·	14	·
CSC(SC)=C(C#N)C(=O)c1ccccc1	·	-38	0	·	48*	-26
O=C(Nc1ccccc1N1CCCCC1)c1cccs1	1	61*	·	3	4	-6
Cc1nc(Cl)sc1C(=O)O	-4	22	-2	5	3	55*
COC(=O)CCCCCN1C(=O)/C(=C\c2ccncc2)SC1=S	·	-40	1	·	51*	-26
COc1ccc(C2CC(c3ccc(Cl)c(Cl)c3)Nc3ncnn32)cc1OC (stereo not given)	·	-44	·	·	12	·
O=C(c1ccccn1)N1N=C2/C(=C/c3ccccc3)CCCC2C1c1ccccc1 (stereo not given)	1	53	1	4	10	26
CCc1cc2cc(C)cc(C)c2nc1SCC(=O)Nc1cccc(NC(C)=O)c1	·	-19	·	·	18	·
CCOC(=O)c1cc(C)sc1NC(=O)c1ccccc1Cl	·	71*	·	·	9	·
COc1cc(OC)cc(C(=O)NC(=S)Nc2ccc(S(=O)(=O)Nc3nccs3)cc2)c1	·	-131	·	·	31	·
COc1ccc(-n2nnnc2-c2ccccc2)cc1	-2	5	·	36*	4	-7
NC[C@H](O)c1ccc(O)c(O)c1	·	72*	·	·	17	·
CCN1CCc2c(sc(NC(=S)NC(=O)c3ccc(Cl)cc3)c2C(N)=O)C1	·	-59	0	·	41*	-30
Cc1ccsc1/C=N/NC(=O)c1ccncc1	0	-3	-1	2	12	-39
NC(=O)CSc1nnc(-c2ccc3c(c2)OCO3)o1	2	11	1	4	6	3
Cc1cc(=O)[nH]c(SCC(=O)Nc2ccccc2C#N)c1C#N	-1	25	0	44*	3	-6
O=C(CN1C(=O)N2CCN=C2c2ccccc21)NC1CC1	·	-3	·	·	0	·
O=C(Nc1ccccc1N1CCOCC1)c1cccc(Cl)c1	·	10	·	·	7	·
CCC(=O)NC(c1ccc(OC)cc1)c1c(O)ccc2ccccc12 (stereo not given)	1	-19	0	18*	9	0
COc1ccc(CC(=O)N2CCC(c3nc4sc5c(c4c(=O)[nH]3)CCCC5)CC2)cc1	·	0	·	·	·	·
Oc1ccc(/C=N\Nc2cc(N3CCOCC3)nc(N3CCOCC3)n2)c(O)c1	-7	-8	-6	3	4	-49
